Experimental data gathered from unrelated publications.
MAP3K7: Mitogen-activated protein kinase kinase kinase 7 (MAP3K7, Homo sapiens, UniProt O43318)
MAL12: Alpha-glucosidase MAL12 (MAL12, Saccharomyces cerevisiae S288c, UniProt P53341)

Structure (SMILES)	target	assay	conditions	quantity	value
COc1ccc2oc(-c3ccc4nc(N)oc4c3)c/c(=N\c3ccccc3NC(=O)CCN)c2c1	Bone morphogenetic protein receptor type-1B (BMPR1B, Homo sapiens, UniProt O00238)	binding	1 µM	remaining binding	99%
C#Cc1cnc(Nc2ccc(CO)nc2)nc1Nc1ccccc1S(C)(=O)=NC#N (stereo not drawn)	MAP3K7	enzyme activity, inhibitor	1 µM	remaining activity	50.4%
O=C1C[C@@H](c2ccc(O)cc2)Oc2c(Br)c(O)c(Br)c(O)c21	MAL12	enzyme activity, inhibitor, absorbance	50 µM	inhibition	80.5%
CCCCCCCCCCCCCC(=O)OCC(C)(C)CC1=C(O)C(=O)c2ccccc2C1=O	MAL12	enzyme activity, inhibitor	50 µM	inhibition	> 70%
O=c1cc(-c2ccccc2)oc2cc(O)cc(O)c12	MAL12	enzyme activity, inhibitor, absorbance	50 µM	inhibition	31.2%
CCCCC(=O)Nc1ccc(-c2ccc3ncn(CCC)c(=O)c3c2)cn1	Wee1-like protein kinase 2 (WEE2, Homo sapiens, UniProt P0C1S8)	binding, competition with immobilised ligand	0.5 µM	remaining binding	100%
C1=C/COCc2cc(ccc2OCCN2CCCC2)Nc2nccc(n2)-c2cccc(c2)COC/1	Tyrosine-protein kinase Lyn (LYN, Homo sapiens, UniProt P07948)	binding	0.1 µM	remaining binding	88%
CNC(=O)c1ccccc1Nc1nc(Nc2ccc(CO)cc2)ncc1Cl	MAP3K7	enzyme activity, inhibitor	1 µM	remaining activity	42.9%
COc1cc2c3c(c1OC)-c1c(OC)ccc(-c4ccc(C#N)cc4)c1CC3N(C)CC2 (stereo not drawn)	Alpha-1A adrenergic receptor (ADRA1A, Homo sapiens, UniProt P35348)	ligand displacement, radioligand	10 µM	inhibition	83%
C#Cc1cnc(Nc2ccc(CO)cc2)nc1Nc1ccccc1C(=O)NC	MAP3K7	enzyme activity, inhibitor	1 µM	remaining activity	76.9%
O=c1c(O)c(-c2ccc(O)cc2)oc2cc(O)cc(O)c12	MAL12	enzyme activity, inhibitor, absorbance	50 µM	inhibition	39.8%
C#Cc1cc(-c2cc(Nc3nc(N[C@@H](C)c4ccc(F)cn4)ncc3Cl)n[nH]2)ccc1C=O	Mitotic checkpoint serine/threonine-protein kinase BUB1 (BUB1, Homo sapiens, UniProt O43683)	enzyme activity, inhibitor	0.2 µM	inhibition	35%
